Drawing on ChEMBL document CHEMBL2321876, this text covers Activity and Kd for 46 compounds.

SMILES strings stand for the structures. Activity calls are given as the source filed them. No rule for the calls is given here. A value given as a limit tells only on which side of the number the result lay.

The test system of assay [1] is Acinetobacter baumannii. Briefly: Antibacterial activity against Acinetobacter baumannii ATCC 19606 using iron-replete M9 minimal media after 15 hrs by broth microdilution assay. The class given is functional, organism-based. As to conditions: ATCC 19606 = CIP 70.34 = JCM 6841. An outline of the steps: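 ATCC 19606 grown overnight at 30 °C on LB agar, washed twice in dipyridyl-containing M9/casamino acids medium, then diluted to A600 0.0003 in M9 minimal medium with 0.2% casamino acids plus 200 μM FeCl3. Inhibitors from DMSO at 100 μM final, in triplicate. Controls were tetracycline (100 ng/mL) and 1% DMSO. Incubated at 30 °C, A600 measured at 15 h.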

A short description of assay [2]: Displacement of Fl-Sal-AMS from Mycobacterium tuberculosis MbtA expressed in Escherichia coli after 30 mins by fluorescence polarization assay. A general note: Polarisation of emitted light reports the rotation of a fluorescent probe.
Assay [3] can be described thus: Displacement of Fl-Sal-AMS from Acinetobacter baumanni BasE expressed in Escherichia coli after 30 mins by fluorescence polarization assay. On the set-up: species or system Acinetobacter baumannii.
Assay [4] concerns Acinetobacter baumannii. Nature of the assay: Antibacterial activity against Acinetobacter baumannii ATCC 19606 using iron-deficient M9 minimal media after 15 hrs by broth microdilution assay. Format: functional, organism-based. The settings on record: ATCC 19606 = CIP 70.34 = JCM 6841. The procedure, abridged:
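ATCC 19606 grown overnight at 30 °C on LB agar, washed twice and resuspended in M9 minimal medium with 0.2% casamino acids and 200 μM dipyridyl. Inoculated at A600 0.0003 in this medium plus 1 μM FeCl3. Inhibitors from DMSO at 100 μM final, in triplicate. Tetracycline (100 ng/mL) and 1% DMSO as controls. Incubated at 30 °C; A600 read at 15 h.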
Background: In broth dilution the organism is exposed to a series of concentrations in liquid medium.

In general, Kd refers to the equilibrium constant for the complex coming apart. As to `Nc1ccc(-c2cc(C(=O)O)c3cnn(Cc4ccncc4)c3n2)cc1`, the outcome in the assay on Acinetobacter baumannii [1] and in the assay on Acinetobacter baumannii [4] was inactive. Moreover, the figures for the Kd in assay [2] and in assay [3] (read-out: Kd) were 4.08 µM and 0.0782 µM, respectively.

As for `O=C(O)c1cc(-c2ccc(-c3ccccc3)cc2)nc2c1cnn2Cc1ccncc1`, the result in the assay with Acinetobacter baumannii [1] and in the assay on Acinetobacter baumannii [4] was inactive. Also, the results for the Kd in assay [2] and in assay [3] (read-out: Kd) were 3.5 µM and 0.125 µM, respectively.

Turning to `Cc1cccc(-c2cc(C(=O)O)c3cnn(Cc4ccncc4)c3n2)c1`, the outcome in the assay on Acinetobacter baumannii [1] and with Acinetobacter baumannii [4] was inactive. The dissociation constant (Kd) in assay [2] is 7.4 µM; in assay [3] (read-out: Kd), 0.158 µM.

Consider `C=Cc1cc(C(=O)O)c2cnn(Cc3ccncc3)c2n1`, for which the result in the assay with Acinetobacter baumannii [1] and in the assay with Acinetobacter baumannii [4] was inactive. The Kd in assay [2] is greater than 100 µM; in assay [3] (read-out: Kd), 1.9 µM.

Turning to `O=C(O)c1cc(-c2ccc(C(F)(F)F)cc2)nc2c1cnn2Cc1ccncc1`, the result in the assay on Acinetobacter baumannii [1] and in the assay on Acinetobacter baumannii [4] was inactive.

As to `O=C(O)c1cc(-c2ccc(Cl)cc2)nc2c1cnn2Cc1ccncc1`, the result with Acinetobacter baumannii [1] and in the assay with Acinetobacter baumannii [4] was inactive.

Take `O=C(O)c1cc(-c2ccccc2)nc2c1cnn2Cc1ccccc1`: the outcome in the assay on Acinetobacter baumannii [1] and in the assay on Acinetobacter baumannii [4] was inactive. Also, in assay [3] (read-out: Kd), the Kd was greater than 100 µM.

As for `CN(C)c1ccc(-c2cc(C(=O)O)c3cnn(Cc4ccncc4)c3n2)cc1`, the result in the assay on Acinetobacter baumannii [1] and with Acinetobacter baumannii [4] was inactive. Moreover, the figures for the Kd in assay [2] and in assay [3] (read-out: Kd) were 1.7 µM and 0.628 µM, respectively.

For `O=C(O)c1cc(-c2ccccc2Cl)nc2c1cnn2Cc1ccncc1`, the outcome in the assay on Acinetobacter baumannii [1] and in the assay with Acinetobacter baumannii [4] was inactive. In addition, the Kd in assay [2] is greater than 100 µM; in assay [3] (read-out: Kd) it was 2.48 µM.

Consider `O=c1cc(-c2ccccc2)[nH]c2c1cnn2Cc1ccncc1`, for which the outcome in the assay on Acinetobacter baumannii [1] and in the assay with Acinetobacter baumannii [4] was inactive. Further, in assay [3] (read-out: Kd), the dissociation constant Kd was greater than 100 µM.

In the case of `O=C(O)c1cc(=O)[nH]c2c1cnn2Cc1ccncc1`, the outcome in the assay with Acinetobacter baumannii [1] and with Acinetobacter baumannii [4] was inactive. The Kd in assay [3] (read-out: Kd) is greater than 100 µM.

In the case of `O=C(O)c1cc(-c2cccc(O)c2)nc2c1cnn2Cc1ccncc1`, the outcome in the assay with Acinetobacter baumannii [1] and in the assay on Acinetobacter baumannii [4] was inactive. In addition, the Kd in assay [2] was 7.67 µM; in assay [3] (read-out: Kd), 0.124 µM.

For the compound `O=C(O)c1cc(-c2ccccc2-c2ccccc2Cl)nc2c1cnn2Cc1ccncc1`, the result in the assay on Acinetobacter baumannii [1] and in the assay with Acinetobacter baumannii [4] was inactive. Besides, the Kd in assay [2] was greater than 50 µM; in assay [3] (read-out: Kd), 19.7 µM.

Regarding `COc1ccc(Cn2ncc3c(C(=O)O)cc(-c4ccccc4)nc32)cc1`, the result in the assay on Acinetobacter baumannii [1] and in the assay on Acinetobacter baumannii [4] was inactive. Moreover, in assay [3] (read-out: Kd), the dissociation constant (Kd) was greater than 100 µM.

Regarding `Cc1ccc(-c2cc(C(=O)O)c3cnn(Cc4ccncc4)c3n2)cc1`, the result in the assay on Acinetobacter baumannii [1] and in the assay with Acinetobacter baumannii [4] was inactive. Moreover, the figures for the Kd in assay [2] and in assay [3] (read-out: Kd) were 1.44 µM and 0.212 µM, respectively.

Consider `COc1ccc(COc2ccc(-c3cc(C(=O)O)c4cnn(Cc5ccncc5)c4n3)cc2)cc1`, for which the result in the assay on Acinetobacter baumannii [1] and with Acinetobacter baumannii [4] was inactive. For the same compound, the Kd was determined as 5.8 µM in assay [2] and 0.0445 µM in assay [3] (read-out: Kd).

As to `O=C(O)c1cc(-c2ccc(Cl)nc2)nc2c1cnn2Cc1ccncc1`, the result in the assay with Acinetobacter baumannii [1] and in the assay on Acinetobacter baumannii [4] was inactive.

For the compound `O=C(O)c1cc(-c2ccccc2)nc2[nH]ncc12`, the outcome in the assay with Acinetobacter baumannii [1] and in the assay on Acinetobacter baumannii [4] was inactive. In addition, the Kd in assay [3] (read-out: Kd) was greater than 100 µM.

For the compound `O=C(O)c1cc(-c2cccc(-c3ccccc3)c2)nc2c1cnn2Cc1ccncc1`, the result with Acinetobacter baumannii [1] and in the assay with Acinetobacter baumannii [4] was inactive. The dissociation constant Kd in assay [2] turned out to be 3.6 µM; in assay [3] (read-out: Kd), 0.164 µM.

In the case of `O=C(O)c1cc(-c2ccccc2)cc2c1cnn2Cc1ccncc1`, the outcome in the assay on Acinetobacter baumannii [1] and in the assay on Acinetobacter baumannii [4] was inactive. Further, the dissociation constant (Kd) in assay [2] is 27.6 µM; in assay [3] (read-out: Kd), 0.0848 µM.

In the case of `O=C(O)c1ccc(-c2cc(C(=O)O)c3cnn(Cc4ccncc4)c3n2)cc1`, the result in the assay on Acinetobacter baumannii [1] and with Acinetobacter baumannii [4] was inactive. Besides, the Kd is 6.1 µM in assay [2] and 0.776 µM in assay [3] (read-out: Kd).

With `O=C(O)c1cc(-c2cc3ccccc3s2)nc2c1cnn2Cc1ccncc1`, the result with Acinetobacter baumannii [1] and in the assay with Acinetobacter baumannii [4] was inactive.

As to `O=C(O)c1cc(-c2ccc(Br)cc2)nc2c1cnn2Cc1ccncc1`, the outcome in the assay on Acinetobacter baumannii [1] and in the assay with Acinetobacter baumannii [4] was inactive.

In the case of `O=C(O)c1ccc(-c2cc(C(=O)O)c3cnn(Cc4ccncc4)c3n2)cc1O`, the result in the assay with Acinetobacter baumannii [1] and in the assay on Acinetobacter baumannii [4] was inactive.

In the case of `O=C(O)c1cc(-c2ccc([N+](=O)[O-])cc2)nc2c1cnn2Cc1ccncc1`, the outcome with Acinetobacter baumannii [1] and in the assay with Acinetobacter baumannii [4] was inactive.

On to `OCc1cc(-c2ccccc2)nc2c1cnn2Cc1ccncc1`, for which the outcome in the assay on Acinetobacter baumannii [1] and in the assay with Acinetobacter baumannii [4] was inactive. Further, the Kd in assay [2] turned out to be 16.8 µM; in assay [3] (read-out: Kd), 0.102 µM.

As for `O=C(O)c1cc(-c2ccccc2)nc2c1cnn2Cc1cccnc1`, the outcome in the assay on Acinetobacter baumannii [1] and in the assay on Acinetobacter baumannii [4] was inactive. In assay [3] (read-out: Kd), the Kd was greater than 100 µM.

For the compound `O=C(O)c1cc(-c2cccs2)nc2c1cnn2Cc1ccncc1`, the result in the assay on Acinetobacter baumannii [1] and in the assay on Acinetobacter baumannii [4] was inactive. The Kd in assay [2] worked out at 6.68 µM; in assay [3] (read-out: Kd), 0.443 µM.

Consider `Cc1ccc(-c2cc(C(=O)O)c3cnn(Cc4ccncc4)c3n2)s1`, for which the result in the assay on Acinetobacter baumannii [1] and with Acinetobacter baumannii [4] was inactive. Besides, the Kd in assay [2] is 2.6 µM; in assay [3] (read-out: Kd), 0.0076 µM.

As to `Cc1ccsc1-c1cc(C(=O)O)c2cnn(Cc3ccncc3)c2n1`, the outcome in the assay with Acinetobacter baumannii [1] and in the assay with Acinetobacter baumannii [4] was inactive. In addition, the values for the Kd in assay [2] and in assay [3] (read-out: Kd) were 19.2 µM and 0.34 µM, respectively.

On to `O=C(O)c1cc(-c2cccnc2)nc2c1cnn2Cc1ccncc1`, for which the result with Acinetobacter baumannii [1] and in the assay with Acinetobacter baumannii [4] was inactive. For the same compound, the Kd in assay [2] amounted to 16.8 µM; in assay [3] (read-out: Kd), 0.132 µM.

`O=C(O)c1cc(-c2cncc3ccccc23)nc2c1cnn2Cc1ccncc1`: the outcome with Acinetobacter baumannii [1] and with Acinetobacter baumannii [4] was inactive. Also, the Kd was greater than 100 µM in assay [2] and 7.73 µM in assay [3] (read-out: Kd).

For the compound `CSc1ccc(-c2cc(C(=O)O)c3cnn(Cc4ccncc4)c3n2)cc1`, the result in the assay on Acinetobacter baumannii [1] and in the assay on Acinetobacter baumannii [4] was inactive.

For the compound `O=C(O)c1cc(-c2ccc(-c3ccc(Br)cc3)cc2)nc2c1cnn2Cc1ccncc1`, the outcome in the assay on Acinetobacter baumannii [1] and in the assay on Acinetobacter baumannii [4] was inactive. Besides, the dissociation constant Kd was determined as 19.7 µM in assay [2] and 0.181 µM in assay [3] (read-out: Kd).

As to `Cc1ccccc1-c1cc(C(=O)O)c2cnn(Cc3ccncc3)c2n1`, the result in the assay on Acinetobacter baumannii [1] and in the assay on Acinetobacter baumannii [4] was inactive. The results for the dissociation constant (Kd) in assay [2] and in assay [3] (read-out: Kd) were greater than 100 µM and 2.15 µM, respectively.

Turning to `Nc1cc(-c2ccccc2)nc2c1cnn2Cc1ccncc1`, the result in the assay with Acinetobacter baumannii [1] and in the assay with Acinetobacter baumannii [4] was inactive. Moreover, the dissociation constant Kd was determined as 36.4 µM in assay [2] and 0.2 µM in assay [3] (read-out: Kd).

Take `CC(C)n1ncc2c(C(=O)O)cc(-c3ccccc3)nc21`: the result in the assay with Acinetobacter baumannii [1] and in the assay with Acinetobacter baumannii [4] was inactive. In addition, the Kd in assay [3] (read-out: Kd) is greater than 500 µM.

For `CCCCCCCCCCCCCCCCOc1ccc(-c2cc(C(=O)O)c3cnn(Cc4ccncc4)c3n2)cc1`, the outcome with Acinetobacter baumannii [1] and with Acinetobacter baumannii [4] was inactive. Moreover, the Kd entry in assay [3] was “ND(Insoluble)”.

For the compound `O=C(O)c1cc(-c2ccccc2)nc2c1cnn2Cc1ccco1`, the outcome in the assay on Acinetobacter baumannii [1] and in the assay with Acinetobacter baumannii [4] was inactive. Also, in assay [3] (read-out: Kd), the Kd is greater than 100 µM.

Take `N#Cc1ccc(-c2cc(C(=O)O)c3cnn(Cc4ccncc4)c3n2)cc1`: the outcome with Acinetobacter baumannii [1] and in the assay on Acinetobacter baumannii [4] was inactive.

`CC(=O)c1ccc(-c2cc(C(=O)O)c3cnn(Cc4ccncc4)c3n2)cc1`: the outcome with Acinetobacter baumannii [1] and in the assay with Acinetobacter baumannii [4] was inactive.

`CCn1ncc2c(C(=O)O)cc(-c3ccccc3)nc21`: the result with Acinetobacter baumannii [1] and with Acinetobacter baumannii [4] was inactive. Also, in assay [3] (read-out: Kd), the Kd was greater than 500 µM.

As to `O=C(O)c1cc(-c2ccc(-c3ccc(Cl)nc3)nc2)nc2c1cnn2Cc1ccncc1`, the result with Acinetobacter baumannii [1] and with Acinetobacter baumannii [4] was inactive.

As for `CC(=O)c1ccc(-c2cc(C(=O)O)c3cnn(Cc4ccncc4)c3n2)s1`, the outcome in the assay on Acinetobacter baumannii [1] and with Acinetobacter baumannii [4] was inactive.

Consider `COc1ccc(Cn2ncc3c(C(=O)O)cc(Nc4ccccc4)nc32)cc1`, for which the result in the assay on Acinetobacter baumannii [1] and in the assay with Acinetobacter baumannii [4] was inactive. The Kd in assay [3] (read-out: Kd) was greater than 100 µM.

For the compound `CS(=O)(=O)c1ccc(-c2cc(C(=O)O)c3cnn(Cc4ccncc4)c3n2)cc1`, the outcome in the assay with Acinetobacter baumannii [1] and in the assay with Acinetobacter baumannii [4] was inactive.
